Data: ChEMBL document CHEMBL4052757, “Bistacrines as potential antitrypanosomal agents” (Bioorg Med Chem, 2017)
Active and inactive are the calls of the source. The rule behind the calls is not given here.

Tests used:
[1] = test system: Trypanosoma brucei brucei; assay: Antitrypanosomal activity against Trypanosoma brucei brucei TC221 after 72 hrs by alamar blue assay; type: functional; details: TC221, 72 h
Procedure, shortened: (§1)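 T. b. brucei TC221 bloodstream-form proliferation measured by alamarBlue (resazurin reduced to resorufin by living cells); 48 h and 72 h read-outs. IC50 derived per Räz et al. method; each compound tested in duplicate, mean of two values.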

[2] = test system: Trypanosoma brucei brucei; assay: Antitrypanosomal activity against Trypanosoma brucei brucei TC221 after 48 hrs by alamar blue assay; type: functional; details: TC221, 48 h; procedure, shortened: as §1
[3] = test system: J774.1; assay: Cytotoxicity against mouse J774.1 cells after 24 hrs by alamar blue assay; type: cell-based; details: J774.1, 24 h
[4] = Selectivity index, ratio of IC50 for mouse J774.1 cells to IC50 for Trypanosoma brucei brucei TC221 measured after 48 hrs; type: toxicity; details: J774.1 cells (versus Trypanosoma brucei brucei TC221), read-out: Ratio IC50
Procedure, shortened: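 Selectivity index computed as IC50 (J774.1 macrophages, alamarBlue) divided by IC50 (T. b. brucei TC221, alamarBlue); duplicate determinations, means used.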

[5] = target: Rhodesain (Trypanosoma brucei rhodesiense) (UniProt Q95PM0); assay: Inhibition of Trypanosoma brucei rhodesiense rhodesain at 20 uM using Cbz-Phe-Arg-AMC as substrate measured for 5 mins by spectrofluorometric analysis relative to control
Procedure, shortened: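 Rhodesain in 50 mM sodium acetate pH 5.5 with 5 mM DTT, 5 mM EDTA, 200 mM NaCl; inhibitor 20 µM, substrate Cbz-Phe-Arg-AMC; AMC fluorescence (ex 380/em 460 nm) followed 5 min; activity from slopes of fluorescence vs time versus DMSO control; run in duplicate.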

[6] = target: Rhodesain (Trypanosoma brucei rhodesiense, UniProt Q95PM0); assay: Inhibition of Trypanosoma brucei rhodesiense rhodesain using Cbz-Phe-Arg-AMC as substrate measured for 10 mins by spectrofluorometric analysis
[7] = target: Rhodesain (Trypanosoma brucei rhodesiense) (UniProt Q95PM0); assay: Inhibition of Trypanosoma brucei rhodesiense rhodesain using Cbz-Phe-Arg-AMC as substrate by spectrofluorometric analysis
[8] = test system: Leishmania infantum; assay: Antileishmanial activity against Leishmania infantum; type: functional
[9] = Inhibition of trypanothione reductase
[10] = Aqueous solubility of the compound; type: physicochemical; details: buffer
[11] = Ratio of IC50 for Trypanosoma brucei rhodesiense rhodesain to IC50 for Trypanosoma brucei brucei TC221
[12] = Stability of the compound; type: physicochemical
[13] = target: Trypanothione reductase (Trypanosoma cruzi) (UniProt P28593); assay: Inhibition of Trypanosoma cruzi trypanothione reductase at 5 uM using 100 uM trypanothione disulfide as substrate by spectrophotometric method relative to control
Procedure, shortened: (§2)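 TcTryR (about 2 nM) in 40 mM HEPES, 1 mM EDTA, pH 7.5, 100 µM NADPH; inhibitor at fixed 2 or 5 µM (screening range 1–5 µM) from DMSO stock; TS2 fixed at 40 or 100 µM; absorbance decrease monitored; percent inhibition versus DMSO control.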

[14] = target: Trypanothione reductase (Trypanosoma cruzi) (UniProt P28593); assay: Inhibition of Trypanosoma cruzi trypanothione reductase at 5 uM using 40 uM trypanothione disulfide as substrate by spectrophotometric method relative to control; procedure, shortened: as §2
[15] = target: Trypanothione reductase (Trypanosoma cruzi) (UniProt P28593); assay: Inhibition of Trypanosoma cruzi trypanothione reductase at 2 uM using 100 uM trypanothione disulfide as substrate by spectrophotometric method relative to control; procedure, shortened: as §2
[16] = target: Trypanothione reductase (Trypanosoma cruzi) (UniProt P28593); assay: Inhibition of Trypanosoma cruzi trypanothione reductase at 2 uM using 40 uM trypanothione disulfide as substrate by spectrophotometric method relative to control; procedure, shortened: as §2

Rhodesain, sequence (Q95PM0 whole entry): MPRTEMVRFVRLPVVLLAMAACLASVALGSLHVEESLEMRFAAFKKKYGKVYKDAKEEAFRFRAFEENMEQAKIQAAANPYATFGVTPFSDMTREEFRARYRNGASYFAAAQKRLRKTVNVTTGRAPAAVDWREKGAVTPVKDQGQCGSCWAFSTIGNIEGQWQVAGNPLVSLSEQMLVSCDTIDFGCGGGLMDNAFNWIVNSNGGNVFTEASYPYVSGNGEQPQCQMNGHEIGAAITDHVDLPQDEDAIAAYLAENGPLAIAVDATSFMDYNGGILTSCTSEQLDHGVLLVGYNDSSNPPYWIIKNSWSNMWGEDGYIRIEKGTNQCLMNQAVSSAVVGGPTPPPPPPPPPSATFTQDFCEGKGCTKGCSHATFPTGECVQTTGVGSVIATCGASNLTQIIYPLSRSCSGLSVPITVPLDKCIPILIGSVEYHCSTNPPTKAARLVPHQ
Rhodesain (Trypanosoma brucei rhodesiense), sequence (Q95PM0 1-450): as the sequence (Q95PM0 whole entry) above
Trypanothione reductase (Trypanosoma cruzi), sequence (P28593 whole entry, looked up): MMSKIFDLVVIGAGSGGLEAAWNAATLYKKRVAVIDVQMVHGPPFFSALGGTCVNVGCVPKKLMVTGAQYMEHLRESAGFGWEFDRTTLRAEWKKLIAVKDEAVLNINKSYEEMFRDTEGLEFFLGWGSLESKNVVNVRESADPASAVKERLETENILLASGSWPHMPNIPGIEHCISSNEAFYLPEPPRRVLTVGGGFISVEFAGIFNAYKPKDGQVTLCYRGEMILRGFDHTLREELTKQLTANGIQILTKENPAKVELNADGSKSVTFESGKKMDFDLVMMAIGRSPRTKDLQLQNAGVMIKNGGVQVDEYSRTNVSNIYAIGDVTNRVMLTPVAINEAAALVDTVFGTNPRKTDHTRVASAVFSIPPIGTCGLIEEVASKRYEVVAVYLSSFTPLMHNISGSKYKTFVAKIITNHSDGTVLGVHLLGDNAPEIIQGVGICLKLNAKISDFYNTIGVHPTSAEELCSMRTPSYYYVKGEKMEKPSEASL

Row | SMILES | IC50 [1] [µM] | IC50 [2] [µM] | IC50 [3] [µM] | selectivity ratio at 48 h [4] | Activity [8] | inhibition [9] | also measured
1 | CC1CCc2nc3ccccc3c(NCCCCCCCCCNc3c4c(nc5ccccc35)CCC(C)C4)c2C1 (stereo not drawn) | 0.21 | 0.16 | 1.8 | 11.3 | Active | Active | inhibition [5]: 68%; IC50 [6]: 26.6 µM; inhibition [7]: Dose-dependent effect
2 | c1ccc2c(NCCCCCCCCCCNc3c4c(nc5ccccc35)CCCC4)c3c(nc2c1)CCCC3 | 0.15 | 0.12 | – | 15 | Active | Active | –
3 | O=C1CCCc2nc3ccccc3c(NCCCCCCCNc3c4c(nc5ccccc35)CCCC4=O)c21 | – | – | – | – | – | – | solubility [10]: Insoluble
4 | c1ccc2c(NCCCCCNc3c4c(nc5ccccc35)CCCC4)c3c(nc2c1)CCCC3 | 6.4 | 5.2 | – | – | Active | – | inhibition [5]: 9%
5 | Clc1ccc2c(NCCCCCCNc3c4c(nc5cc(Cl)ccc35)CCCC4)c3c(nc2c1)CCCC3 | 0.71 | 0.64 | 2.8 | 4.4 | Active | Active | inhibition [5]: 61%; IC50 [6]: 7.4 µM; inhibition [7]: Dose-dependent effect; Ratio IC50 [11]: 10
6 | CCC1CCc2nc3cc(Cl)ccc3c(N)c2C1 (stereo not drawn) | 3.5 | 2.8 | 24.4 | 8.7 | – | – | –
7 | CC1CCc2c(nc3ccc([N+](=O)[O-])cc3c2NCCCCCCNc2c3c(nc4ccc([N+](=O)[O-])cc24)CC(C)CC3)C1 (stereo not drawn) | 0.68 | 0.62 | – | 38.5 | Active | Active | inhibition [5]: 82%; IC50 [6]: 5.8 µM; inhibition [7]: Dose-dependent effect; Ratio IC50 [11]: 10
8 | CC1CCc2nc3cc(Cl)ccc3c(N)c2C1 (stereo not drawn) | 13.4 | 6 | 41.2 | 6.9 | – | – | –
9 | CCCC1CCc2nc3cc(Cl)ccc3c(N)c2C1 (stereo not drawn) | 3.4 | 2.6 | 8.4 | 3.2 | – | – | –
10 | CCCCOC1CCc2nc3cc(Cl)ccc3c(NCCCCCCCCCNc3c4c(nc5cc(Cl)ccc35)CCC(OCCCC)C4)c2C1 (stereo not drawn) | 0.42 | 0.43 | 8.6 | 20 | Active | Active | inhibition [5]: 26%
11 | CC1CCc2nc3ccc([N+](=O)[O-])cc3c(N)c2C1 (stereo not drawn) | 4.8 | 3.2 | 46.4 | 14.5 | – | – | –
12 | Nc1c2c(nc3ccc([N+](=O)[O-])cc13)CCCC2 | 15.1 | 8.6 | – | 5.2 | – | – | –
13 | COc1ccc2nc3c(c(NCCCCCCCCCNc4c5c(nc6ccc(OC)cc46)CCCC5)c2c1)CCCC3 | 0.14 | 0.12 | – | 10.6 | Active | Active | inhibition [5]: 82%; IC50 [6]: 18.1 µM; inhibition [7]: Dose-dependent effect
14 | O=C1CCCc2nc3ccccc3c(NCCCCCCNc3c4c(nc5ccccc35)CCCC4=O)c21 | – | – | – | – | – | – | solubility [10]: Insoluble
15 | CCC1CCc2nc3ccc(Cl)cc3c(N)c2C1 (stereo not drawn) | 3.7 | 2.7 | 8.3 | 3.1 | – | – | –
16 | CC1CCc2c(nc3ccccc3c2N)C1 (stereo not drawn) | 17.6 | 14.5 | 45 | 3.1 | – | – | –
17 | CCCC1CCc2nc3ccccc3c(N)c2C1 (stereo not drawn) | 3.5 | 2.6 | – | 16.5 | – | – | –
18 | Nc1c2c(nc3ccc(Cl)cc13)CCCC2 | 16.5 | 12 | – | 3.6 | – | – | –
19 | Nc1c2c(nc3ccccc13)CCCC2 [TACRINE] | 18.4 | 14.6 | – | > 6.8 | – | – | –

Row | SMILES | IC50 [1] [µM] | IC50 [2] [µM] | IC50 [3] [µM] | selectivity ratio at 48 h [4] | Activity [8] | inhibition [9] | also measured
20 | C1=Cc2c(nc3ccccc3c2NCCCCCCCCNc2c3c(nc4ccccc24)CCC=C3)CC1 | 0.25 | 0.08 | 1.7 | 21.3 | Active | Active | Stability [12]: Stable
21 | CC1CCc2c(nc3ccc([N+](=O)[O-])cc3c2N)C1 (stereo not drawn) | 3.7 | 6.1 | 43.3 | 7.1 | – | – | –
22 | c1ccc2c(NCCCCCCNc3c4c(nc5ccccc35)CCCC4)c3c(nc2c1)CCCC3 | 0.33 | 0.26 | 3 | – | Active | – | inhibition [5]: 25%; inhibition [13]: 45.2 to 47.9%; inhibition [14]: 56.6 to 57.5%; inhibition [15]: 15.1%; inhibition [16]: 27.5 to 29.2%
23 | CC1CCc2nc3ccc(Cl)cc3c(N)c2C1 (stereo not drawn) | 10.3 | 3.9 | 43.8 | 11.2 | – | – | –
24 | O=C1CCCc2nc3ccccc3c(NCCCCCCCCCCNc3c4c(nc5ccccc35)CCCC4=O)c21 | – | – | – | – | – | – | solubility [10]: Insoluble
25 | CCCC1CCc2nc3ccc(Cl)cc3c(N)c2C1 (stereo not drawn) | 3.4 | 2.7 | – | 3.1 | – | – | –
26 | CCC1CCc2nc3ccccc3c(N)c2C1 (stereo not drawn) | 17.2 | 12.3 | 43.6 | 3.5 | – | – | –
27 | CC1CCc2nc3ccccc3c(N)c2C1 (stereo not drawn) | 18.1 | 15.8 | 44.9 | 2.8 | – | – | –
28 | O=C1CCCc2nc3ccccc3c(NCCCCCCCCNc3c4c(nc5ccccc35)CCCC4=O)c21 | – | – | – | – | – | – | solubility [10]: Insoluble
29 | O=C1CCCc2nc3ccccc3c(NCCCCCCCCCNc3c4c(nc5ccccc35)CCCC4=O)c21 | – | – | – | – | – | – | solubility [10]: Insoluble
30 | Nc1c2c(nc3ccccc13)CCCC2=O | 18 | 14.6 | > 100 | > 6.8 | – | – | –
31 | CCOC1CCc2nc3cc(Cl)ccc3c(NCCCCCCCCCNc3c4c(nc5cc(Cl)ccc35)CCC(OCC)C4)c2C1 (stereo not drawn) | 0.71 | 0.63 | 1.7 | 2.8 | Active | Active | inhibition [5]: 89%; IC50 [6]: 13.3 µM; inhibition [7]: Dose-dependent effect
32 | C1=Cc2c(nc3ccccc3c2NCCCCCCCCCCNc2c3c(nc4ccccc24)CCC=C3)CC1 | 0.88 | 0.29 | 9.7 | 33.4 | Active | Active | Stability [12]: Stable
33 | C1=Cc2c(nc3ccccc3c2NCCCCCCCCCNc2c3c(nc4ccccc24)CCC=C3)CC1 | 0.25 | 0.09 | 1.6 | 16.7 | Active | Active | Stability [12]: Stable
34 | CC1(C)CCc2c(nc3cc(Cl)ccc3c2NCCCCCCNc2c3c(nc4cc(Cl)ccc24)CC(C)(C)CC3)C1 | 0.72 | 0.64 | 1.7 | 2.7 | Active | Active | inhibition [5]: 64%; IC50 [6]: 26.6 µM; inhibition [7]: Dose-dependent effect
35 | C1=Cc2c(nc3ccccc3c2NCCCCCCNc2c3c(nc4ccccc24)CCC=C3)CC1 | 0.7 | 0.51 | 1.8 | 3.5 | Active | Active | Stability [12]: Stable
36 | Nc1c2c(nc3cc(Cl)ccc13)CCCC2 | 17.1 | 12.6 | 41 | 3.3 | – | – | –
37 | N=C(N)c1ccc(OCCCCCOc2ccc(C(=N)N)cc2)cc1 [PENTAMIDINE] | – | 0.0053 | 38.6 | 7280 | – | – | –
